According to ChEMBL document CHEMBL1137344, “Flavonoid dimers as bivalent modulators for P-glycoprotein-based multidrug resistance: synthetic apigenin homodimers linked with defined-length poly(ethylene glycol) spacers increase drug retention and enhance chemosensitivity in resistant cancer cells” (J Med Chem, 2006):
One block for each compound: values may come before it. Calls of active or inactive are those of the source. No cut-off for these calls is given here.

Legend:
[1] = tested on: P388/ADR; assay: Reversal potency of daunorubicin resistance in P388 ADR cells by MTS assay; type: functional, cell-based; conditions: Mus musculus
Outline: (§1)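 P388/ADR cells: DOX or daunorubicin IC50 by 3-day MTS assay (A490) with modulator at 0–10 µM. Concentration dependence of IC50 used to gauge reversal potency. Typical experiment in triplicate.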

[2] = tested on: MDA-MB-435; assay: Reversal of paclitaxel resistance in multidrug resistant MDA435/LCC6 cells by MTS assay; type: functional, cell-based; conditions: Homo sapiens
Outline: (§2)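 Resistant MDA435/LCC6 cells, 4-day MTS assay of paclitaxel or vinblastine dose-response with dimers at 5 µM or monomers at 10 µM. Verapamil 5 µM as positive control, DMSO 0.05% as solvent control. IC50 from curves, triplicate, some repeated three times and averaged.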

[3] = tested on: MDA-MB-435; assay: Reversal of mitoxantrone resistance in multidrug resistant LCC6 cells by MTS assay; type: functional, cell-based; conditions: Homo sapiens
Outline: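 MDA435/LCC6 MDR cells in DMEM with 10% FBS, 2000 cells/well, allowed to attach for 24 h. Anticancer drug was added in serial concentrations with or without modulator (dimers 5 µM, monomers 10 µM; 0.05% DMSO solvent control), then grown for 4 days at 37 °C, 5% CO2. MTS/PMS was added for 2 h and A490 read. Survival was taken relative to DMSO controls; IC60 for DOX, IC50 for the others; triplicate.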

[4] = tested on: MDA-MB-435; assay: Cytotoxicity against MDA435/LCC6 cells at 5 uM; type: functional, cell-based; conditions: Homo sapiens
[5] = tested on: P388/ADR; assay: Reversal of mitoxantrone resistance in adriamycin resistant P388 cells by MTS assay; type: functional, cell-based; conditions: Mus musculus
Outline: (§3)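 P388/ADR cells in RPMI 1640 with 10% FBS and penicillin/streptomycin, 5000 cells/well. Serial drug concentrations were given with or without modulator (dimers 5 µM, monomers 10 µM; 0.05% DMSO control) and cells grown for 3 days at 37 °C. Read-out was MTS/PMS for 2 h, then A490. IC50 was taken from dose-response curves relative to solvent control; triplicate wells.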

[6] = tested on: P388/ADR; assay: Reversal potency of DOX resistance in P388 ADR cells by MTS assay; type: functional, cell-based; conditions: Mus musculus; outline: as §1
[7] = tested on: MDA-MB-435; assay: Effect on P-gp-mediated drug efflux in MDA435/LCC6 cells assessed as intracellular DOX accumulation; type: functional, cell-based; conditions: Homo sapiens
Outline: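 Confluent MDA435/LCC6 parent and MDR cells were preincubated with modulator in fresh DMEM for 30 min at 37 °C (range 0–20 µM; 0.05% DMSO control). DOX at 20 µM final was added for 2 h at 37 °C. Cells were trypsinised, washed three times in cold PBS, lysed in 0.3 N HCl/50% ethanol, sonicated and centrifuged. Supernatant DOX fluorescence was read (ex 470, em 585 nm); three independent experiments.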

[8] = tested on: P388/ADR; assay: Reversal of daunorubicin resistance in P388 ADR cells by MTS assay at 5 uM; type: functional, cell-based; conditions: Mus musculus; outline: as §3
[9] = tested on: MDA-MB-435; assay: Reversal of cisplatin resistance in multidrug resistant MDA435/LCC6 cells by MTS assay; type: functional, cell-based; conditions: Homo sapiens
[10] = target: T1, ATP-dependent translocase ABCB1 (Homo sapiens, UniProt P08183); assay: Increase in ATPase activity in human P-gp membrane measured as fold over the basal level in presence of 5 mM MgATP at 100 uM; type: functional, cell membranes
T1 sequence (P08183 whole entry): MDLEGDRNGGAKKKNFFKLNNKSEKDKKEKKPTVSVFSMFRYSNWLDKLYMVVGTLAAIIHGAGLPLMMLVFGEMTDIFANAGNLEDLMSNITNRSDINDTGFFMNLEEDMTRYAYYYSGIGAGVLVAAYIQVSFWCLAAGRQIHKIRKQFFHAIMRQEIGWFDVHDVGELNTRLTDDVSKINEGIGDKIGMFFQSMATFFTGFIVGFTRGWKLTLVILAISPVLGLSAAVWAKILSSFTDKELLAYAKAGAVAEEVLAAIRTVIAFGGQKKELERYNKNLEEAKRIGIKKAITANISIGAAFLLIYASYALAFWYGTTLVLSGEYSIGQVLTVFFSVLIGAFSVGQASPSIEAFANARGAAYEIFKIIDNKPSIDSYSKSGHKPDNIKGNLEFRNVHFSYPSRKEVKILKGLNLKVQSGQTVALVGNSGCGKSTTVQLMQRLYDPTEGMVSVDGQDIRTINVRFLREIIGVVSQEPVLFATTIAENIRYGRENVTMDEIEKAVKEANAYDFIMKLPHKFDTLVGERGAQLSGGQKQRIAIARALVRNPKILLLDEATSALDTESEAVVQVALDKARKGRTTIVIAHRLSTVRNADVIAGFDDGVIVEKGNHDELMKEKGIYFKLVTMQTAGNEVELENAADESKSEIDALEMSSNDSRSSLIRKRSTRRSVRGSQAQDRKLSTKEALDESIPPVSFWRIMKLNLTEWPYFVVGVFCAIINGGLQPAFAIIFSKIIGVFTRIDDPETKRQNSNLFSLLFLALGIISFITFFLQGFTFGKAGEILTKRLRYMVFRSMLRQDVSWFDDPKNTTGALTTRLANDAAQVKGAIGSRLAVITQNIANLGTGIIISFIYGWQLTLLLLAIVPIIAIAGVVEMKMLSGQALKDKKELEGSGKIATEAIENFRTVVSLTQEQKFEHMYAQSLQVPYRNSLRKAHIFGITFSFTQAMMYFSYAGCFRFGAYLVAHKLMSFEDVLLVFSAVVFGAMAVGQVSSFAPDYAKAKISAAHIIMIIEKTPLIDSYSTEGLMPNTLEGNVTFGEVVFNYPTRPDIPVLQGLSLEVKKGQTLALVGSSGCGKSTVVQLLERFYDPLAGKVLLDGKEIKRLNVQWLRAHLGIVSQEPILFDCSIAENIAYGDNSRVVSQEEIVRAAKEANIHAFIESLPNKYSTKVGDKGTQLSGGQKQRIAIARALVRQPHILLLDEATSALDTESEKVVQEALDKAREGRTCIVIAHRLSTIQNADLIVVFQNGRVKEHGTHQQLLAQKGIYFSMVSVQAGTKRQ
Outline: (§4)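 Human P-gp membrane (25 µg) incubated at 37 °C with compound (100 µM), verapamil (100 µM), both, Na3VO4 (100 µM) or 0.1% DMSO. Reaction started with 5 mM MgATP, run 40 min at 37 °C. Remaining ATP detected by luciferase luminescence after 20 min at room temperature. Activity is the luminescence drop versus vanadate-treated samples.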

[11] = tested on: MDA-MB-435; assay: Reversal potency of vinblastine resistance in multidrug resistant MDA435/LCC6 cells by MTS assay; type: functional; conditions: Homo sapiens, in the assay text read “doxorubicin” for “vinblastine”
[12] = target: T1, ATP-dependent translocase ABCB1; assay: Inhibition of VP-induced ATPase activity in human P-gp membrane in presence of verapamil; type: functional, cell membranes; set-up: scale not given: the % may be the effect or the level left
[13] = tested on: P388/ADR; assay: Reversal of DOX resistance in P388 ADR cells by MTS assay at 5 uM; type: functional, cell-based; conditions: Mus musculus
Outline: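 P388/ADR cells: 3-day MTS assay of DOX dose-response with modulator at 5 µM, or 10 µM for monomers. Verapamil 5 µM and 0.05% DMSO as controls. IC50 from curves, triplicate points, mean ± SD of three independent experiments.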

[14] = tested on: P388; assay: Effect on P-gp-mediated drug efflux in P388 cells assessed as DOX accumulation after 30 mins; conditions: Mus musculus
[15] = tested on: P388/ADR; assay: Effect on P-gp-mediated drug efflux in adriamycin drug resistant P388 cells assessed as DOX accumulation after 30 mins; conditions: Mus musculus
[16] = tested on: MDA-MB-435; assay: Effect on P-gp-mediated drug efflux in multidrug resistant MDA435/LCC6 cells assessed as intracellular DOX accumulation at 0 to 10 uM; type: functional, Homo sapiens
Outline: (§5)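 Resistant MDA435/LCC6 cells grown to confluence, preincubated 30 min at 37 °C in fresh DMEM with modulator (0–20 µM), then DOX added (final 20 µM) for 2 h at 37 °C. Cells trypsinized, washed in cold PBS, lysed in 0.3 N HCl/50% ethanol, sonicated, centrifuged. Supernatant fluorescence read at ex 470/em 585 nm. Mean ± SD of three independent experiments.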

[17] = tested on: MDA-MB-435; assay: Reversal of vinblastine resistance in multidrug resistant MDA435/LCC6 cells by MTS assay; type: functional, cell-based; conditions: Homo sapiens; outline: as §2
[18] = tested on: MDA-MB-435; assay: Effect on P-gp-mediated drug efflux in multidrug resistant MDA435/LCC6 cells assessed as relative fold in intracellular DOX accumulation at 10 uM; type: functional, Homo sapiens; outline: as §5
[19] = target: T1, ATP-dependent translocase ABCB1; assay: Increase in VP-induced ATPase activity in human P-gp membrane measured as fold over the basal level in presence of 5 mM MgATP at 100 uM; type: functional, cell membranes; outline: as §4
[20] = tested on: P388; assay: Relative fold, IC50 in absence to presence of verapamil in multidrug resistant P388 cells; type: functional, Mus musculus
Outline: (§6)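 P388/ADR cells seeded 5000/well in RPMI 1640 with 10% FBS, given drug concentration series with or without 5 µM modulator for 3 days. MTS/PMS added for 2 h at 37 °C, absorbance at 490 nm. IC50 from dose-response curves versus 0.05% DMSO controls. RF = IC50 without modulator / IC50 with modulator.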

[21] = tested on: MDA-MB-435; assay: Antiproliferative activity against multidrug resistant MDA435/LCC6 cells by ELISA; type: functional, cell-based; conditions: Homo sapiens
Outline: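 MTS/PMS proliferation assay: cells seeded 2000/well, drugs added after 24 h attachment, growth 4 days in DMEM with 10% FBS at 37 °C, 5% CO2. MTS/PMS added for 2 h, absorbance read at 490 nm. Survival is taken relative to DMSO (0.05%) controls. IC50 is read from dose-response curves, at least triplicate, repeated twice.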

[22] = tested on: P388; assay: Relative fold, IC50 in absence to presence of 1,13-bis[4'-((5,7-dihydroxy)-4H-chromen-4-on-2-yl)phenyl]-1,4,7,10,13-pentaoxatridecane in multidrug resistant P388 cells; type: functional, Mus musculus; outline: as §6
[23] = tested on: MDA-MB-435; assay: Relative fold, IC50 in absence to presence of 1,13-bis[4'-((5,7-dihydroxy)-4H-chromen-4-on-2-yl)phenyl]-1,4,7,10,13-pentaoxatridecane in multidrug resistant MDA435/LCC6 cells; type: functional, Homo sapiens
Outline: (§7)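 Resistant breast cells seeded 2000/well, allowed 24 h attachment, then exposed to anticancer-drug concentration series with or without 5 µM modulator for 4 days. MTS/PMS read at 490 nm after 2 h. IC50 from dose-response curves relative to 0.05% DMSO controls. RF = IC50 without modulator divided by IC50 with modulator.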

[24] = tested on: P388/ADR; assay: Antiproliferative activity against adriamycin resistant P388 cells in presence of 5 uM 1,13-bis[4'-((5,7-dihydroxy)-4H-chromen-4-on-2-yl)phenyl]-1,4,7,10,13-pentaoxatridecane by ELISA; type: functional, cell-based; conditions: Mus musculus; outline: as §6
[25] = tested on: MDA-MB-435; assay: Antiproliferative activity against MDA435/LCC6 cells by ELISA; type: functional, cell-based; conditions: Homo sapiens
[26] = tested on: P388; assay: Antiproliferative activity against P388 cells by ELISA; type: functional, cell-based; conditions: Mus musculus
Outline: (§8)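 MTS/PMS proliferation assay: cells seeded 5000/well in RPMI 1640 with 10% FBS and penicillin/streptomycin at 37 °C, 5% CO2. Drug series added and cells grown 3 days. MTS/PMS added for 2 h at 37 °C, absorbance read at 490 nm. Survival relative to DMSO (0.05%) controls; IC50 from dose-response curves, at least triplicate.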

[27] = tested on: P388/ADR; assay: Antiproliferative activity against adriamycin resistant P388 cells in presence of 5 uM verapamil by ELISA; type: functional, cell-based; conditions: Mus musculus; outline: as §6
[28] = tested on: MDA-MB-435; assay: Antiproliferative activity against multidrug resistant MDA435/LCC6 cells in presence of 5 uM 1,13-bis[4'-((5,7-dihydroxy)-4H-chromen-4-on-2-yl)phenyl]-1,4,7,10,13-pentaoxatridecane by ELISA; type: functional, cell-based; conditions: Homo sapiens; outline: as §7
[29] = tested on: P388/ADR; assay: Antiproliferative activity against adriamycin resistant P388 cells by ELISA; type: functional, cell-based; conditions: Mus musculus; outline: as §8

Structure (SMILES): O=c1cc(-c2ccc(OCCOCCOCCOCCOc3ccc(-c4cc(=O)c5c(O)cc(O)cc5o4)cc3)cc2)oc2cc(O)cc(O)c12
- IC50 [1]: 100 nM
- EC50 [2]: 900 nM
- IC50 [2]: 4.4 nM
- Activity [3]: inactive
- Activity [4]: inactive
- Activity [5]: inactive
- IC50 [6]: 150 nM
- Activity [7]: inactive
- IC50 [8]: 100 nM
- Activity [9]: inactive
- Activity [10]: 3.3
- IC60 [11]: 730 nM
- Activity [12]: 17%
- IC50 [13]: 150 nM
- Activity [14]: inactive
- Activity [15]: Dose-dependent effect
- Activity [16]: 17%
- Activity [17]: Dose-dependent effect
- IC50 [17]: 0.36 nM
- Activity [18]: 5.8
- Activity [19]: 7.4

- IC50 [21]: 977 nM
- IC50 [24]: 106 nM
- IC50 [25]: 79 nM
- IC50 [26]: 25 nM
- IC50 [27]: 40 nM
- IC50 [28]: 129 nM
- IC50 [29]: 2110 nM
Structure (SMILES): COc1cccc2c1C(=O)c1c(O)c3c(c(O)c1C2=O)C[C@@](O)(C(C)=O)C[C@@H]3O[C@H]1C[C@H](N)[C@H](O)[C@H](C)O1 [DAUNORUBICIN]
- Ratio IC50 [20]: 53
- Ratio IC50 [22]: 20
- Ratio IC50 [23]: 7.6
